# Assay results taken from ChEMBL document CHEMBL1287807, “Novel TNF-α converting enzyme (TACE) inhibitors as potential treatment for inflammatory diseases” (Bioorg Med Chem Lett, 2010).
# Legend:
# [1] = tested on: Blood; experiment: Antiinflammatory activity in human whole blood assessed as inhibition of LPS-induced TNFalpha production after 3.5 hrs by ELISA; type: functional
# Summary of the method: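 Human whole blood, diluted 1:1 in serum-free RPMI with L-glutamine, Pen-Strep and HEPES, is preincubated with compound for 1 h at 37 °C. It is then stimulated with LPS. Supernatant is harvested after 3.5 h incubation, and TNF-α concentration is measured by ELISA.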
# [2] = target: Disintegrin and metalloproteinase domain-containing protein 17 (Homo sapiens, UniProt P78536); experiment: Inhibition of TACE
# [3] = Half life in rat at 3 mg/kg, iv; type: ADME, organism-based; set-up: dose 3 mg/kg, route intravenous; conditions: in vivo
# [4] = target: T1, Interstitial collagenase (Homo sapiens, UniProt P03956); experiment: Inhibition of MMP1
# T1 sequence (P03956 whole entry): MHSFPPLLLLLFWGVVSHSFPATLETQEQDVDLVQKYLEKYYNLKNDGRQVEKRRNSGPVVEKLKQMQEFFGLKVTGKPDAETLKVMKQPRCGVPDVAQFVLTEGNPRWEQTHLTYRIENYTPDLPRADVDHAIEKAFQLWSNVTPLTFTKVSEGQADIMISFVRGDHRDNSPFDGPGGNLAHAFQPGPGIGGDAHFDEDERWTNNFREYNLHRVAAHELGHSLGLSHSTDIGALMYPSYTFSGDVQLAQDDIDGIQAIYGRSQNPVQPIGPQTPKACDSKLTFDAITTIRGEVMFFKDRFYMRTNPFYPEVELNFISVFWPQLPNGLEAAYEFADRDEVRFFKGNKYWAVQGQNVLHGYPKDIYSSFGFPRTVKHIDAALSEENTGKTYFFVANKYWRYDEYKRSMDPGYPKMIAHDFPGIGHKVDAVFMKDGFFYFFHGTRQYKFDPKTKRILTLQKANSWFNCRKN
# [5] = Tmax in monkey at 3 mg/kg, po; type: ADME, organism-based, Macaca mulatta; set-up: dose 3 mg/kg, route oral; conditions: rhesus monkey, in vivo
# [6] = AUC in dog at 5 mg/kg, po; type: ADME, organism-based, Canis lupus familiaris; set-up: dose 5 mg/kg, route oral; conditions: plasma
# [7] = Clearance in rat at 3 mg/kg, iv; type: ADME, organism-based; set-up: dose 3 mg/kg, route intravenous; conditions: in vivo
# [8] = AUC in monkey at 1 mg/kg, iv; type: ADME, organism-based, Macaca mulatta; set-up: dose 1 mg/kg, route intravenous; conditions: rhesus monkey, plasma
# Summary of the method: (§1)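 Compound dosed as its Na+ salt, intravenously or orally, at the dose given in each line. AUC is reported in uM.h.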
# [9] = Oral bioavailability in monkey at 3 mg/kg; type: ADME, organism-based, Macaca mulatta; conditions: rhesus monkey, in vivo
# [10] = AUC in rat at 10 mg/kg, po; type: ADME, organism-based; set-up: dose 10 mg/kg, route oral; conditions: plasma; summary of the method: as §1
# [11] = target: Stromelysin-1 (Homo sapiens, UniProt P08254); experiment: Inhibition of MMP3
# [12] = target: Matrix metalloproteinase-9 (Homo sapiens, UniProt P14780); experiment: Inhibition of MMP9
# [13] = Half life in monkey at 1 mg/kg, iv; type: ADME, organism-based, Macaca mulatta; set-up: dose 1 mg/kg, route intravenous; conditions: rhesus monkey, in vivo
# [14] = target: Collagenase 3 (Homo sapiens, UniProt P45452); experiment: Inhibition of MMP13
# [15] = target: T2, Matrilysin (Homo sapiens, UniProt P09237); experiment: Inhibition of MMP7
# T2 sequence (P09237 whole entry): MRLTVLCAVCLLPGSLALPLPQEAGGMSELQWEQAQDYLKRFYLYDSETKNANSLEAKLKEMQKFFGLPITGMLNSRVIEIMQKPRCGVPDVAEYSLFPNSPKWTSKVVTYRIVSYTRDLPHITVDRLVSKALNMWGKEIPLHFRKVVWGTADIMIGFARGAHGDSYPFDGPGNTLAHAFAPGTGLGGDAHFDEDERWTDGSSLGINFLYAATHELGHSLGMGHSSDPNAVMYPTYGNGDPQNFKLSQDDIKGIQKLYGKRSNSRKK
# [16] = Half life in dog at 0.5 mg/kg, iv; type: ADME, organism-based, Canis lupus familiaris; set-up: dose 0.5 mg/kg, route intravenous; conditions: in vivo
# [17] = AUC in dog at 0.5 mg/kg, iv; type: ADME, organism-based, Canis lupus familiaris; set-up: dose 0.5 mg/kg, route intravenous; conditions: plasma
# [18] = Clearance in monkey at 1 mg/kg, iv; type: ADME, organism-based, Macaca mulatta; set-up: dose 1 mg/kg, route intravenous; conditions: rhesus monkey, in vivo
# [19] = Clearance in dog at 0.5 mg/kg, iv; type: ADME, organism-based, Canis lupus familiaris; set-up: dose 0.5 mg/kg, route intravenous; conditions: in vivo
# [20] = target: 72 kDa type IV collagenase (Homo sapiens, UniProt P08253); experiment: Inhibition of MMP2
# [21] = Oral bioavailability in rat at 10 mg/kg; type: ADME, organism-based; conditions: in vivo
# [22] = AUC in monkey at 3 mg/kg, po; type: ADME, organism-based, Macaca mulatta; set-up: dose 3 mg/kg, route oral; conditions: rhesus monkey, plasma; summary of the method: as §1
# [23] = Oral bioavailability in dog at 5 mg/kg; type: ADME, organism-based, Canis lupus familiaris; conditions: in vivo
# [24] = Tmax in rat at 10 mg/kg, po; type: ADME, organism-based; set-up: dose 10 mg/kg, route oral; conditions: in vivo
# [25] = Tmax in dog at 5 mg/kg, po; type: ADME, organism-based, Canis lupus familiaris; set-up: dose 5 mg/kg, route oral; conditions: in vivo
# [26] = target: T3, Disintegrin and metalloproteinase domain-containing protein 10 (Homo sapiens, UniProt O14672); experiment: Inhibition of ADAM10
# T3 sequence (O14672 whole entry): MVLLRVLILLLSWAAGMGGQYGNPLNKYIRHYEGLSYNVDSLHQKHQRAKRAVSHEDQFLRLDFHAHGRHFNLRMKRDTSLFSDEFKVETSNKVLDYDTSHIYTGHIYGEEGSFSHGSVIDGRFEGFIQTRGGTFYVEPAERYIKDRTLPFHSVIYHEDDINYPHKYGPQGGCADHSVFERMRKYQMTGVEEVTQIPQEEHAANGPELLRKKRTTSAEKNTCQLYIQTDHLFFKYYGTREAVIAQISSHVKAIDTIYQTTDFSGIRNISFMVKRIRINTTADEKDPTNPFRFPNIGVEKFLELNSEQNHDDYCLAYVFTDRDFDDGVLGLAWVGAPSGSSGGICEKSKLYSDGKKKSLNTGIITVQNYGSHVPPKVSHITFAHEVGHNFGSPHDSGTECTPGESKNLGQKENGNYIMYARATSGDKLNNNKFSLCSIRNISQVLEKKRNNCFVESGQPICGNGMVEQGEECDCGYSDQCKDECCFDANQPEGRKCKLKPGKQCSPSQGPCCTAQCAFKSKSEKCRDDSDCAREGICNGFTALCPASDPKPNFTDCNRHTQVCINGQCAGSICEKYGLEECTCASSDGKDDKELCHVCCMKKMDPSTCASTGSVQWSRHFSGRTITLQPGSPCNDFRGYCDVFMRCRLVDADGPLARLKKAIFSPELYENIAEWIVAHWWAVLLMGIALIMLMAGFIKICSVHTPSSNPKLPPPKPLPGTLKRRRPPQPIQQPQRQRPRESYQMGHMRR
# [27] = AUC in rat at 3 mg/kg, iv; type: ADME, organism-based; set-up: dose 3 mg/kg, route intravenous; conditions: plasma; summary of the method: as §1
# Chain of Disintegrin and metalloproteinase domain-containing protein 17 (P78536 whole entry, the tested form may be a part): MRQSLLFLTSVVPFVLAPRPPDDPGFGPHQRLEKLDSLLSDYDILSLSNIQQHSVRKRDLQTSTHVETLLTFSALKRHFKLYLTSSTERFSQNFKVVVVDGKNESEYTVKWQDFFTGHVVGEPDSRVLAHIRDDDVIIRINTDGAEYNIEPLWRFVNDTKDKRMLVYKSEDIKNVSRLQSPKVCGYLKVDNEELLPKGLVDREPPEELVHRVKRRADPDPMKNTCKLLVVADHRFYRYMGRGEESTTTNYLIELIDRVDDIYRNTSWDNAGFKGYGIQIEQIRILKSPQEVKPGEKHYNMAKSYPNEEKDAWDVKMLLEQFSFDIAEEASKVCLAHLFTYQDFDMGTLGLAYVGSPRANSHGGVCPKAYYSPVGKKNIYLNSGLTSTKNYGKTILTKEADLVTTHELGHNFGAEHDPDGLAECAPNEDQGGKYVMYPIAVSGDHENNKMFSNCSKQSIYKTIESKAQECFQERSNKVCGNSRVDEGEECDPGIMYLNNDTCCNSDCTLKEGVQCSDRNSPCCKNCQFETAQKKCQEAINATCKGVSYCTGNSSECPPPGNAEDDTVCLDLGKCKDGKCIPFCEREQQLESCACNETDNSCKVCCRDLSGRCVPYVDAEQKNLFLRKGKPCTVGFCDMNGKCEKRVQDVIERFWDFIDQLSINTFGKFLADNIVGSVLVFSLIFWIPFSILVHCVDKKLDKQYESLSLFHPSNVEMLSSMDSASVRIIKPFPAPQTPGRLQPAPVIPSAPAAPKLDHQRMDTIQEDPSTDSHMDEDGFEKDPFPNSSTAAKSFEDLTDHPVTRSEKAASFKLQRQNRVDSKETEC
# Chain of Matrix metalloproteinase-9 (P14780 whole entry): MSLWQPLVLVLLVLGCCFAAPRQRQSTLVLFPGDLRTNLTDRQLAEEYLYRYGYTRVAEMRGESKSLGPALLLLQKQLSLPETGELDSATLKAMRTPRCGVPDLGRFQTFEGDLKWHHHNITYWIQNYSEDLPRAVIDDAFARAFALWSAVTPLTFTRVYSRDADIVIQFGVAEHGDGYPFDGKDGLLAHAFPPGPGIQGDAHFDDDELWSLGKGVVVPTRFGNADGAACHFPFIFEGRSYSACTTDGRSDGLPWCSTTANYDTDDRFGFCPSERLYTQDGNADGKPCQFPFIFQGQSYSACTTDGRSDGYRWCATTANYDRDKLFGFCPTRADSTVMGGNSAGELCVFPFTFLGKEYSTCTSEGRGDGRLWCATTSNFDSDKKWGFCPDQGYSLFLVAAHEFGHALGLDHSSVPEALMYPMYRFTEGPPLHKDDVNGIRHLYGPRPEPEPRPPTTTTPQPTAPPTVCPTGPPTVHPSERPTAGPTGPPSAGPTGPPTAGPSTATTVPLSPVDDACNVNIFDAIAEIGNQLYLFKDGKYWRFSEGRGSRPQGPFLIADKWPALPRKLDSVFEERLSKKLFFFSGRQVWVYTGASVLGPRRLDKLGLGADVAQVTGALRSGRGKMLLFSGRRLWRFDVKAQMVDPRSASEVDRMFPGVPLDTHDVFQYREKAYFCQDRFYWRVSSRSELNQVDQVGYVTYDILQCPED
# Chain of 72 kDa type IV collagenase (P08253 whole entry): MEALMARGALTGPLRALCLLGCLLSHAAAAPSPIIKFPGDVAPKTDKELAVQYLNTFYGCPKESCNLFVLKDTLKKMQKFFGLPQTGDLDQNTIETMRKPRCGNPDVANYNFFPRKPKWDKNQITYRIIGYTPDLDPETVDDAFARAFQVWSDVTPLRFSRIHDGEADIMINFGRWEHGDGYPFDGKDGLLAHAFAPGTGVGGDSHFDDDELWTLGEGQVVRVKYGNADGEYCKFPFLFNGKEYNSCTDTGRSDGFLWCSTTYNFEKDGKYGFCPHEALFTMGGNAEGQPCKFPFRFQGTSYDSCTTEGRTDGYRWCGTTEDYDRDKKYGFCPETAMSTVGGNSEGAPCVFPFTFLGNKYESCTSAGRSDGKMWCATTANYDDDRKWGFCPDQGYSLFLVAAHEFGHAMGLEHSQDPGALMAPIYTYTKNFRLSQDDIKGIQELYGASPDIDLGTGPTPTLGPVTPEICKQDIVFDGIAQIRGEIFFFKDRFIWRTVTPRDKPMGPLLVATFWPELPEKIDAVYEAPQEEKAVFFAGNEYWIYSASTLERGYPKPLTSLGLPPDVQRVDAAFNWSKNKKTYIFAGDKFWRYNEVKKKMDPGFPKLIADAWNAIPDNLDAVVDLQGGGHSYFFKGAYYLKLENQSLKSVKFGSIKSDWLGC
# Chain of Stromelysin-1 (P08254 whole entry): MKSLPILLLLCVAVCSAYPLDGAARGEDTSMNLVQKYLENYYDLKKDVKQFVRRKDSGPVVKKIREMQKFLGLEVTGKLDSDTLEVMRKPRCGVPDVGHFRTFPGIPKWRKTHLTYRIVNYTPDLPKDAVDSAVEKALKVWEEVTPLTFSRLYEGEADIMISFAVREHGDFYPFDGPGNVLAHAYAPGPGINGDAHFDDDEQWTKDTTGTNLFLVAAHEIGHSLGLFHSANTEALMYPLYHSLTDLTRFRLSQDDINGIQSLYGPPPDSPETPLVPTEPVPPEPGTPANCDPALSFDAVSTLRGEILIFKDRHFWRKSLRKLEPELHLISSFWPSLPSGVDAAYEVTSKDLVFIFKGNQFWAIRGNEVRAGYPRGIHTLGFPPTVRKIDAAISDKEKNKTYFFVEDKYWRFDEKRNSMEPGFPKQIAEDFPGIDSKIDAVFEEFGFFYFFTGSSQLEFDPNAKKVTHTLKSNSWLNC
structure (smiles),measurement,setting,value
COc1ccc2c(c1)C(=O)N(C[C@@]1(C#Cc3ccc4cc[nH]c4c3)NC(=O)NC1=O)C2,Activity,[1],2965 nM
same,Ki,[2],0.19 nM
COc1ccc2c(c1)C(=O)N(C[C@@]1(C#Cc3ccc(/C(=N/O)N4CCN(C)CC4)cc3)NC(=O)NC1=O)C2,Activity,[1],33 nM
same,Ki,[2],0.22 nM
CCN1CCN(Cc2ccc(C#C[C@]3(CN4Cc5ccc(OC)cc5C4=O)NC(=O)NC3=O)cc2)CC1,Activity,[1],239 nM
same,Ki,[2],0.29 nM
COc1ccc2c(c1)C(=O)N(C[C@@]1(C#Cc3ccc(/C=N/O)cc3)NC(=O)NC1=O)C2,Activity,[1],167 nM
same,Ki,[2],0.16 nM
COc1ccc2c(c1)C(=O)N(C[C@@]1(C#Cc3ccc(CC4CCN(C)CC4)nc3)NC(=O)NC1=O)C2,Activity,[1],195 nM
same,Ki,[2],0.47 nM
COc1ccc2c(c1)C(=O)N(C[C@@]1(C#Cc3cccnc3)NC(=O)NC1=O)C2,half-life,[3],2.2 h
same,IC50,[4],5200 nM
same,Tmax,[5],1.2 h
same,AUC,[6],1.1 µM·h
same,clearance,[7],317 mL/min/kg
same,AUC,[8],3.8 µM·h
same,bioavailability,[9],23%
same,AUC,[10],4 µM·h
same,IC50,[11],5800 nM
same,IC50,[12],1010 nM
same,half-life,[13],2.4 h
same,IC50,[14],2920 nM
same,IC50,[15],> 40000 nM
same,half-life,[16],0.9 h
same,AUC,[17],1.3 µM·h
same,clearance,[18],217 mL/min/kg
same,clearance,[19],317 mL/min/kg
same,IC50,[20],431 nM
same,bioavailability,[21],15%
same,AUC,[22],2.6 µM·h
same,bioavailability,[23],9%
same,Tmax,[24],2.2 h
same,Activity,[1],220 nM
same,Tmax,[25],6 min
same,IC50,[26],22 nM
same,AUC,[27],7.3 µM·h
same,Ki,[2],0.62 nM
COc1ccc2c(c1)C(=O)N(C[C@@]1(C#Cc3ccc(-c4ncccc4O)cc3)NC(=O)NC1=O)C2,Activity,[1],117 nM
same,Ki,[2],0.07 nM
CCN1CCN(/C(=N\O)c2ccc(C#C[C@]3(CN4Cc5ccc(OC)cc5C4=O)NC(=O)NC3=O)cc2)CC1,Activity,[1],20 nM
same,Ki,[2],0.16 nM
COc1ccc2c(c1)C(=O)N(C[C@@]1(C#Cc3ccccc3C)NC(=O)NC1=O)C2,Activity,[1],3142 nM
same,Ki,[2],2 nM
COc1ccc2c(c1)C(=O)N(C[C@@]1(C#Cc3cccc(C)c3)NC(=O)NC1=O)C2,Activity,[1],5148 nM
same,Ki,[2],0.72 nM
COc1ccc2c(c1)C(=O)N(C[C@@]1(C#Cc3ccc(C(N)=O)cc3)NC(=O)NC1=O)C2,Activity,[1],165 nM
same,Ki,[2],0.56 nM
COc1ccc2c(c1)C(=O)N(C[C@@]1(C#Cc3ccccc3)NC(=O)NC1=O)C2,Activity,[1],784 nM
same,Ki,[2],0.14 nM
COc1ccc2c(c1)C(=O)N(C[C@@]1(C#Cc3cnc4[nH]cnc4c3)NC(=O)NC1=O)C2,Activity,[1],193 nM
same,Ki,[2],0.92 nM
COc1ccc2c(c1)C(=O)N(C[C@@]1(C#Cc3cccc(C(C)C)c3)NC(=O)NC1=O)C2,Activity,[1],19000 nM
same,Ki,[2],0.5 nM
COc1ccc2c(c1)C(=O)N(C[C@@]1(C#Cc3ccc4[nH]cnc4c3)NC(=O)NC1=O)C2,Activity,[1],211 nM
same,Ki,[2],0.6 nM
COc1ccc2c(c1)C(=O)N(C[C@@]1(C#Cc3ccc4[nH]c(=O)[nH]c4c3)NC(=O)NC1=O)C2,Activity,[1],240 nM
same,Ki,[2],0.53 nM
COc1ccc2c(c1)C(=O)N(C[C@@]1(C#Cc3ccccc3F)NC(=O)NC1=O)C2,Activity,[1],617 nM
same,Ki,[2],0.13 nM
COc1ccc2c(c1)C(=O)N(C[C@@]1(C#Cc3ccc4cnn(C)c4c3)NC(=O)NC1=O)C2,Activity,[1],10400 nM
same,Ki,[2],0.52 nM
COc1ccc2c(c1)C(=O)N(C[C@@]1(C#Cc3ccc(C(=O)NC4CC4)cc3)NC(=O)NC1=O)C2,Activity,[1],487 nM
same,Ki,[2],2.55 nM
COc1ccc2c(c1)C(=O)N(C[C@@]1(C#Cc3ccc4[nH]ccc4c3)NC(=O)NC1=O)C2,Activity,[1],751 nM
same,Ki,[2],0.17 nM
COc1ccc2c(c1)C(=O)N(C[C@@]1(C#Cc3cccc(C(N)=O)c3)NC(=O)NC1=O)C2,Ki,[2],0.85 nM
COc1ccc2c(c1)C(=O)N(C[C@@]1(C#Cc3cccc(C#N)c3)NC(=O)NC1=O)C2,Activity,[1],273 nM
same,Ki,[2],0.06 nM
CCN1CCN(/C(=N\O)c2ccc(C#C[C@]3(CN4Cc5ccc(OC)cc5C4=O)NC(=O)NC3=O)cn2)CC1,Activity,[1],87 nM
same,Ki,[2],0.18 nM
COc1ccc2c(c1)C(=O)N(C[C@@]1(C#Cc3ccc(C(C)=O)cc3)NC(=O)NC1=O)C2,Activity,[1],352 nM
same,Ki,[2],0.5 nM
COc1ccc2c(c1)C(=O)N(C[C@@]1(C#Cc3ccccc3C(N)=O)NC(=O)NC1=O)C2,Activity,[1],5311 nM
same,Ki,[2],2.78 nM
COc1ccc2c(c1)C(=O)N(C[C@@]1(C#Cc3ccc(F)cc3)NC(=O)NC1=O)C2,Activity,[1],1675 nM
same,Ki,[2],0.26 nM
COc1ccc2c(c1)C(=O)N(C[C@@]1(C#Cc3ccc([C@H](C)N)cc3)NC(=O)NC1=O)C2,Activity,[1],621 nM
same,Ki,[2],2.35 nM
COc1ccc2c(c1)C(=O)N(C[C@@]1(C#Cc3cccc(F)c3)NC(=O)NC1=O)C2,Activity,[1],873 nM
same,Ki,[2],0.2 nM
COc1ccc(C#C[C@]2(CN3Cc4ccc(OC)cc4C3=O)NC(=O)NC2=O)cc1,Activity,[1],1332 nM
same,Ki,[2],0.41 nM
CCN1CCN(c2ccc(O)c(-c3ccc(C#C[C@]4(CN5Cc6ccc(OC)cc6C5=O)NC(=O)NC4=O)cc3F)n2)CC1,Activity,[1],40 nM
same,Ki,[2],0.1 nM
